From paper PMC3818134 (Clinical cancer research : an official journal of the …, 2013)

Columns and labels:
[1] = test system: stable p110α KD and control (CONSH) cell lines (RH30, RMS-1, RD, RMS-YM); test: MTS growth inhibition in paired CONSH and stable p110α KD lines; assay type: cell-based, human; details: MTS growth inhibition curves, 72hr exposure
Outline: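 Lines were transduced with lentiviral PIK3CA or control shRNA at MOI 10 with polybrene (4μg/ml). Puromycin selection (2.5μg/ml) ran from day 2, and stable lines were derived over about 4 weeks. Cells were grown in DMEM with 10% FBS at 37°C, 5% CO2. MTS growth inhibition curves were run after 72hr continuous exposure to the test compound, diluted from 10mM stock.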

[2] = test system: RD cells; test: GI50; assay type: cell-based, human; details: RD cells with NRAS mutation
Outline: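 RD cells in DMEM with 10% FBS at 37°C, 5% CO2. Compounds prepared as 10mM stocks, then diluted in medium. MTS read-out after 72hr continuous exposure; GI₅₀ = concentration giving 50% inhibition of proliferation. Isobologram: GI₅₀ of each single agent, plus GI₅₀ of one agent at several fixed sub-GI₅₀ concentrations of the other. These are plotted on the axes, with a diagonal line as theoretical additivity.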

[3] = test system: pERK1/2 in RD cells; test: Western immunoblot biomarker time course in RD cells; assay type: cell-based, human; details: 0.5× and 1.0× GI50 concentrations, 48hr time course
Outline: (§1)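 RD cells (DMEM, 10% FBS, 37°C) were treated with single agents or the combination at 0.5× and 1.0× GI₅₀ concentrations and sampled at time points up to 48h. Lysates (10μg) were run on Bis-Tris/Tris-Acetate gels and transferred to PVDF. Primary antibody 1:1,000 overnight at 4°C; HRP secondary 1:10,000 for 2h at room temperature; ECL Plus detection. PhosphorImager quantitation; treated/control levels expressed as % of time 0.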

[4] = test system: pSer473AKT in RD cells; test: Western immunoblot biomarker time course in RD cells; assay type: cell-based, human; details: 0.5× and 1.0× GI50 concentrations, 48hr time course
Outline: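 RD cells (DMEM, 10% FBS, 37°C, 5% CO2) treated with test compounds singly or combined; protein extracted at time points over 48 hr. Lysates BCA-quantified, 10 μg on Bis-Tris or Tris-Acetate gels, PVDF transfer, primary 1:1,000 overnight 4°C, HRP secondary 1:10,000 2 h RT, ECL Plus, phosphorimager quantitation. Control and treated loaded side by side; treated/control phospho-levels given as % of time 0.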

[5] = Plasma and tumor pharmacokinetics; assay type: in vivo, mice; details: for plasma level 16hrs following treatment: 10mg/kg p.o., mice bearing RD xenografts; for plasma concentrations when administered alone: AZD8055 compared with NVP-BEZ235
Outline: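 Female 6-8 week athymic nude (Ncr) mice carried subcutaneous RD xenografts (5 × 10⁶ cells, 25% matrigel). Oral dosing at 0.1mL/10g: MEK inhibitor 10mg/kg in 10% DMSO water; TORC1/2 inhibitor 10 or 20mg/kg in acidified water; PI3K/mTOR inhibitor 25mg/kg in 10% NMP/90% PEG300. Given alone or combined. Plasma and tumors were sampled at various times (n=3), or 3hrs after the final daily dose (19-22 days). Analysed by LC-MS/MS with MRM.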

[6] = test system: MEK1/2; details: read-out: IC50 concentration for MEK1/2; cited from earlier work
[7] = test system: p110α; test: PI3K isoform inhibition profile, p110α versus other isoforms; assay type: biochemical; details: Suppl Fig S4A
[8] = test system: mTor; details: cited from earlier work
[9] = test system: pAKT (Ser473) in RD xenograft tumors; test: Tumor PD biomarker, MSD immunoassay; assay type: in vivo, mice; details: RD xenografts, end of therapeutic study
Outline: (§2)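 Female 6-8-week athymic nude (Ncr) mice bore subcutaneous flank RD xenografts (5 × 10⁶ cells in 25% matrigel). Once tumors reached ≈5 mm (n=6/group), mice received daily oral dosing for 19-22 days, alone or combined, with vehicle controls: MEK inhibitor 10mg/kg (10% DMSO water), TORC1/2 inhibitor 10 or 20mg/kg (acidified water), PI3K/mTOR inhibitor 25mg/kg (10% NMP/90% PEG300). Tumors were excised and snap-frozen at termination. MSD electrochemiluminescence gave phospho/total ratios in 10μg lysate.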

[10] = test system: pS6 in RD xenograft tumors; test: Tumor PD biomarker, MSD immunoassay; assay type: in vivo, mice; details: RD xenografts, end of therapeutic study
Outline: as §2

[11] = test system: PI3K/mTORC1/2; details: cited from earlier work
[12] = test system: p110β; test: PI3K isoform inhibition profile, p110β versus p110α; assay type: biochemical; details: Suppl Fig S4A
[13] = test system: pS6 in RD cells; test: Western immunoblot biomarker time course in RD cells; assay type: cell-based, human; details: 0.5× and 1.0× GI50 concentrations, 48hr time course
Outline: as §1

[14] = test system: pERK in RD xenograft tumors; test: Tumor PD biomarker, MSD immunoassay; assay type: in vivo, mice; details: RD xenografts, end of therapeutic study
Outline: as §2

[15] = 10mg/kg p.o. each, versus alone

plasma concentration range in combination with AZD6244 versus alone ([5]; 3hrs following the final dose) | plasma concentrations when administered alone ([5]; 3hrs following the final dose) | SMILES | sensitivity of stable p110α KD lines compared with CONSH counterparts [1] | single-agent sensitivity of RD cells [2] | pERK levels [3] | plasma level 16hrs following treatment [5] | change of tumor AKT phosphorylation [9] | change of tumor S6 phosphorylation [10] | also measured
 |  | Cn1cnc2c(F)c(Nc3ccc(Br)cc3Cl)c(C(=O)NOCCO)cc21 [AZD6244] | only the RMS-1 KD line (lacking both p110α and p110δ) exhibited significantly enhanced sensitivity | relatively resistant | ablated pERK levels at all time points and both concentrations | close to, or below, the limit of detection |  |  | pSer473AKT levels [4]: increased p^Ser473AKT levels; elimination phase in combination with AZD8055 [5, 15]: extended; peak plasma concentrations in combination with AZD8055 [5, 15]: reduced; plasma AZD6244 concentrations in combination with NVP-BEZ235 ([5]; 3hrs following the final dose): reduced plasma concentrations of AZD6244 to a similar extent as AZD8055; IC50 [6]: 14 nM
 |  | Nc1cc(C(F)(F)F)c(-c2cc(N3CCOCC3)nc(N3CCOCC3)n2)cn1 [BMK120] | No differences in sensitivity |  |  |  |  |  | selectivity for p110α versus the other isoforms [7]: modestly selective for p110α versus the other isoforms
 |  | FC(F)c1nc2ccccc2n1-c1nc(N2CCOCC2)nc(N2CCOCC2)n1 [ZSTK474] | increased sensitivity |  |  |  |  |  | IC50 ([8]; read-out: IC50 against mTor): 377 nM
increased | in the same range | Cn1c(=O)n(-c2ccc(C(C)(C)C#N)cc2)c2c3cc(-c4cnc5ccccc5c4)ccc3ncc21 [NVP-BEZ235] | more sensitive to mTOR inhibition than their CONSH counterparts |  |  |  | equally efficient in reducing AKT and S6 phosphorylation | equally efficient in reducing AKT and S6 phosphorylation | concentrations at which it predominantly inhibits mTOR [8]: less than 100 nM; concentrations at which it is a dual PI3K/mTORC1/2 inhibitor [11]: above 500 nM
 |  | Cc1cc(C(C)Nc2ccccc2)c2nc(N3CCOCC3)cc(=O)n2c1 (stereo not drawn) [TGX221] | only the RMS-1 stable KD cell line, with minimal p110α and δ expression, showed increased sensitivity |  |  |  |  |  | selectivity for p110β versus p110α [12]: 78 fold
increased | in the same range | COc1ccc(-c2ccc3c(N4CCOC[C@@H]4C)nc(N4CCOC[C@@H]4C)nc3n2)cc1CO [AZD8055] | more sensitive to mTOR inhibition than their CONSH counterparts | relatively resistant | increased pERK levels | close to, or below, the limit of detection | equally efficient in reducing AKT and S6 phosphorylation | equally efficient in reducing AKT and S6 phosphorylation | pS6 levels / inhibition of S6 phosphorylation [13]: concentration dependent; change of tumor pERK levels [14]: increased pERK levels to a greater extent than NVP-BEZ235; plasma and tumor levels in combination with AZD6244 [5, 15]: higher
